# Assay results collected from several papers.
# Lines come from different studies, so protocols differ.
# Target: Serine/threonine-protein kinase PLK4 (PLK4, Homo sapiens, UniProt O00444)
# One construct used (O00444 1-970): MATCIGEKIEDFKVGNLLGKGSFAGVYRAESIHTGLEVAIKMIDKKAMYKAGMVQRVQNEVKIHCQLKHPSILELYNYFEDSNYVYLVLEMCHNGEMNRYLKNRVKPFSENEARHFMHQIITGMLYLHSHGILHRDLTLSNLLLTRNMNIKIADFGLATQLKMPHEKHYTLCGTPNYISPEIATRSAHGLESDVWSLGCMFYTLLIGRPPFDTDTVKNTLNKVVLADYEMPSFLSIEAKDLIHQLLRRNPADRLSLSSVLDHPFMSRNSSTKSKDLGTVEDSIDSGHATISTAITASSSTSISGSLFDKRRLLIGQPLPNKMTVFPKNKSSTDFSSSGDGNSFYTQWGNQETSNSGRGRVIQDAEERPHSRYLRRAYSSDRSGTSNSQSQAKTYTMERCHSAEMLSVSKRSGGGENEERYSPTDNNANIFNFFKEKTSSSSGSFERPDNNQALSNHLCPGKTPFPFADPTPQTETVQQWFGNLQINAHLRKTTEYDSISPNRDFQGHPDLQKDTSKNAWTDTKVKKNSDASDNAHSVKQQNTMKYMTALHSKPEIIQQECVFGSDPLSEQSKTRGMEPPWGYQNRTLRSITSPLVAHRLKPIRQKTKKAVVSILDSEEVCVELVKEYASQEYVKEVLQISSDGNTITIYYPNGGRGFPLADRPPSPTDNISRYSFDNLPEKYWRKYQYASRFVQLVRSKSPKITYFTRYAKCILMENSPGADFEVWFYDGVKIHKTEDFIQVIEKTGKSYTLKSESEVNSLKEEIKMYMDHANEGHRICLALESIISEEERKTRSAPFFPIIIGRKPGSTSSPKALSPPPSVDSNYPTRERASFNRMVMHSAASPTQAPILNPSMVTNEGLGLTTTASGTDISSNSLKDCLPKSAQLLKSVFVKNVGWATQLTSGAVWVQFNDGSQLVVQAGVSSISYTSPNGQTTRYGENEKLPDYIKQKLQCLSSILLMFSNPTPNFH
SMILES,observed,action,technique,concentration,endpoint,value
CC(C)(C)c1nc2c(s1)c1nc(N)ncc1c1ccc(NS(=O)(=O)c3c(F)cccc3F)c(F)c12,enzyme activity,inhibitor,radiometric,1 µM,remaining activity,44%
CN1CC(Oc2cnc(C#N)cc2-c2ccn3nc(NC(=O)C4CC4)cc3c2)C1,enzyme activity,inhibitor,,1 µM,inhibition,-5%
CC(C)(C)c1nc(-c2cccc(NS(=O)(=O)c3c(F)cccc3F)c2F)c(-c2ccnc(N)n2)s1,enzyme activity,inhibitor,radiometric,1 µM,remaining activity,6%
O=C(Nc1cccnn1)N1CC(C/C=C/c2cncc(Oc3ccc(C(F)(F)F)cn3)n2)C1,cell-free assay,,competition with immobilised ligand,1 µM,remaining binding,98%
CC(C)(O)[C@H]1CC[C@H](Nc2ccc3ncc(-c4cccc(C(F)(F)F)c4)n3n2)CC1,enzyme activity,inhibitor,,1 µM,remaining activity,101%
Nc1ncnc2occ(-c3ccc(NC(=O)Nc4cc(C(F)(F)F)ccc4F)cc3)c12,cell-free assay,inhibitor,,20 µM,remaining signal,0.55%
Cc1ccc(C(=O)NCc2ccsc2)cc1C#Cc1cn(C(C)C)c2ncnc(N)c12,enzyme activity,inhibitor,,1 µM,activity vs control,75%
COc1cc(Cl)c(C(=O)N[C@@H](CN[C@H]2CC[C@@H](N)CC2)Cc2ccc(C#N)cc2)cc1-c1ccc(CN[C@H](C)c2ccc(C)cc2)o1,enzyme activity,inhibitor,,1 µM,remaining activity,83%
COc1cc2nccc(Oc3ccc(NC(=O)Nc4ccc(F)cc4F)c(F)c3)c2cc1OC,thermal stability,,DSF,10 µM,ΔTm,5 to 10 °C
Cc1sc(C(=O)NC2COC2)cc1-n1cc(NC(=O)Nc2c(F)cccc2Cl)cn1,enzyme activity,inhibitor,,10 µM,remaining activity,100%
Cc1ccc(C(=O)Nc2ccc(CN3CCN(C)CC3)c(C(F)(F)F)c2)cc1C#Cc1cnc2cccnn12,enzyme activity,inhibitor,,23.5 nM,remaining activity,84%
O=C(Nc1cnn(-c2csc(C(=O)NC3COC3)c2)c1)Nc1ccccc1Cl,enzyme activity,inhibitor,,5 µM,remaining activity,88.2%
CN(C)c1ncnc(-c2ccc3nc(Nc4cc(CN5CCN(C(=O)CC(F)(F)F)CC5)ccn4)[nH]c3c2)c1Cl,cell-free assay,,competition with immobilised ligand,1 µM,remaining binding,76%
